Results as given in paper PMC7442746 (ACS chemical biology, 2020).

Experiments:
[1] = molecular target: T1, recombinant human HDAC10 (TwinStrep-HDAC10 fusion protein) (Homo sapiens, UniProt Q969S8); assay: Differential scanning fluorimetry; assay type: binding; conditions: protein 3 μM, inhibitor 6 μM; for melting temperature (Tm) of TwinStrep-HDAC10 with inhibitor: Tm 65.90 °C with 0.6% DMSO, n = 2
T1 sequence (Q969S8 1-669): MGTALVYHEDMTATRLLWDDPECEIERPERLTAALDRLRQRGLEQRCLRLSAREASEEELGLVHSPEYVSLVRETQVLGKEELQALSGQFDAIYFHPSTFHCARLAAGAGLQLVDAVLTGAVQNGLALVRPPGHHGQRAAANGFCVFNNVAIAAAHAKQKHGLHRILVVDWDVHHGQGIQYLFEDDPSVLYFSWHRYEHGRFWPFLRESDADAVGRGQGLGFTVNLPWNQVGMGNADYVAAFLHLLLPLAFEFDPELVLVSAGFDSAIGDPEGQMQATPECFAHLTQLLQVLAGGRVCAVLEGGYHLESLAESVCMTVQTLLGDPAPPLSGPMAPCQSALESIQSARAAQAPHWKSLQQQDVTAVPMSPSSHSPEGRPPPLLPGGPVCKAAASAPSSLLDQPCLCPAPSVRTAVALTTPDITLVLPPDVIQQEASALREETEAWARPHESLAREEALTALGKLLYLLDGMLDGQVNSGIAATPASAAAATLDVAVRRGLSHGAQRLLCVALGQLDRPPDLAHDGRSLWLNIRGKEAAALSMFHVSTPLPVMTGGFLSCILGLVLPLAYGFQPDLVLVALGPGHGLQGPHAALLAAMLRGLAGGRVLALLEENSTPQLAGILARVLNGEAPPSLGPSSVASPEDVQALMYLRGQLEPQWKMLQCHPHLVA
Procedure, shortened: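 Nano-DSF on recombinant human HDAC10 with an N-terminal TwinStrep tag. Protein at 3 μM and test compound at 6 μM (protein:inhibitor 1:2). Controls were protein alone and protein with DMSO, each run once. Compound runs were done twice and Tm reported as the mean of the two. Thermal shift was taken as the Tm change from the DMSO control.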

[2] = system: HDAC10 over HDAC6; conditions: cited from earlier work
[3] = system: human HDAC10; conditions: oxa analogue weaker than Tubastatin A; cited from earlier work

Row | Compound | melting temperature (Tm) of TwinStrep-HDAC10 with inhibitor [1] [°C] | selectivity for inhibition of HDAC10 compared to HDAC6 [2] [fold] | thermal shift ([1]; relative to DMSO control) [°C] | difference in HDAC10 binding affinity between Tubastatin A and its oxa analogue [3] [fold]
1 | CN1CCc2c(c3ccccc3n2Cc2ccc(C(=O)NO)cc2)C1 [Tubastatin A, reference compound] | 72.94 ± 0.08 | ~8 | – | –
2 | O=C(NO)c1ccc(Cn2c3c(c4ccccc42)COCC3)cc1 [oxa-Tubastatin A] | 67.27 ± 0.01 | – | 1.37 | 52
